Measured values as given in article PMC10651396 (The Journal of Cell Biology, 2023).
Numbering of substitutions follows the chain as printed. Where no end group is shown, it is not given here.

B1: GST-Aim21^CPI (Aim21 491-545) with His-Tda2 (Tda2/Aim21 complex) (complex, S. cerevisiae)
chain 1: QAKTGPLGGTRRGRGPRGRKLPSKVASVEKIEEDDNTNKIEIFNNWNVSSSFSKE
chain 2: MSMQIEIKDGRSDNSPLPERKLVTLIQESYDSLKDDNEINLSTESTSNLLIKLVLEKLEKHSSLYKYIASVTTLNIEGLNEENANFSLKNDIGASWESKKDGIFNYKLEDKNNNECYLITILWLHK
B2: GST-Bsp1^CPI (Bsp1 552-576) (domain or fragment, S. cerevisiae)
chain: KETKPLVHPNKNRTRGPRRKLPTRV
B3: GST-Twf1^CPI (Twf1 308-332) (domain or fragment, S. cerevisiae)
chain: SNPDLPNKSNLKFNKPKGPLRKRRT
B4: CP: 6-histidine–tagged yeast actin capping protein, Cap1/Cap2 heterodimer (protein, UniProt P28495 2-268; P13517 2-287, looked up)
F-actin-capping protein … 1: SSSKFEEVINKIINDSPPGELREVYDDLIKITSENSKNTILDAIENYNVQNCIPIEVNGNSVIISKYNKEGAKFFDPVNSVIFSVNHLERKGLDIEPYEFTHAKIEKGQLKELHDKLHEYLLQSFPGDVSFAVYPVPEEISKISIIIVSTKYNPNNFWNGHWRSSYIYDLETRELSGQISTQVHYYEDGNVSFQSGKDINQSNVDDVVCTIRDIETNFENDLDLSFFDLNEKQFKALRRRLPVTRSKINWGSAIGSYRLGKNAAEGK
F-actin-capping protein … 2: SDAQFDAALDLLRRLNPTTLQENLNNLIELQPNLAQDLLSSVDVPLSTQKDSADSNREYLCCDYNRDIDSFRSPWSNTYYPELSPKDLQDSPFPSAPLRKLEILANDSFDVYRDLYYEGGISSVYLWDLNEEDFNGHDFAGVVLFKKNQSDHSNWDSIHVFEVTTSPSSPDSFNYRVTTTIILHLDKTKTDQNSHMMLSGNLTRQTEKDIAIDMSRPLDVIFTSHVANLGSLIEDIESQMRNLLETVYFEKTRDIFHQTKNAAIASSAEEANKDAQAEVIRGLQSL
modifications: His6 tag

Columns and labels:
[1] = molecular target: T1, His-Cap1/2 (CP) (Saccharomyces cerevisiae, UniProt P13517+P28495); type: biochemical; settings: in words; yeast actin, CP 100 nM, 500 nM peptide
T1 sequence (P28495 1-268): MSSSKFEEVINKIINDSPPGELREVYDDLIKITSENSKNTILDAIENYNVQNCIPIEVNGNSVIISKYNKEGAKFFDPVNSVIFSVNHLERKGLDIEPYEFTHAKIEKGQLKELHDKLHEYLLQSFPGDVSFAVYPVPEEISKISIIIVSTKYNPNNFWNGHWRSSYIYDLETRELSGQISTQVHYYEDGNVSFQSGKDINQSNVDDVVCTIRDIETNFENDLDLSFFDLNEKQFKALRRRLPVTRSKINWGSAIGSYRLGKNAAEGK
T1 sequence (P13517 1-287): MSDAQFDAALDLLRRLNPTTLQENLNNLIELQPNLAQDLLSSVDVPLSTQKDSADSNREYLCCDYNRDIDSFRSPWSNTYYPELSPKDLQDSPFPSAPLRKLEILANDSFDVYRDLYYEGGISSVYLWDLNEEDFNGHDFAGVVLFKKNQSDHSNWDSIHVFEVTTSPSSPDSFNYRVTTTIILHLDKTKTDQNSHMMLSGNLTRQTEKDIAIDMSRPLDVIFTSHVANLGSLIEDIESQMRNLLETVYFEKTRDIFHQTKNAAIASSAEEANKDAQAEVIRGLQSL

[2] = system: His-Cap1/2; assay: GST pulldown of capping protein by GST-CPI motif fusions; type: binding, Saccharomyces cerevisiae; settings: in words; SDS-PAGE and Coomassie staining; His-Tda2 added with Aim21 fusions
Procedure, shortened: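 Recombinant GST-CPI fusions and His-Cap1/2 were expressed in BL21 codon plus E. coli, affinity-purified, and dialyzed into PBS. GST protein (10 μg) was bound to glutathione Sepharose for 30 min at 4°C. Equimolar His-protein (His-Tda2 also for Aim21) was added for another 30 min. Resin was washed three times in PBS with 0.1–0.5% Triton X-100. Each pulldown was repeated independently.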

[3] = molecular target: T2, 6-histidine-tagged actin capping protein (His-Cap1/2) (S. cerevisiae, UniProt P28495 1-268; P13517 1-287); assay: pull-down
T2 sequence (looked up) 1: T1 sequence (P28495 1-268)
T2 sequence (looked up) 2: T1 sequence (P13517 1-287)

[4] = molecular target: T3, His-Cap1/2^D44A (S. cerevisiae, UniProt P28495 1-268; P13517 1-287, D44A); assay: pull-down
T3 sequence (looked up) 1: T1 sequence (P28495 1-268)
T3 sequence (looked up) 2: T1 sequence (P13517 1-287) with D44A

[5] = molecular target: T4, His-Cap1/2^D64A (S. cerevisiae, UniProt P28495 1-268; P13517 1-287, D64A); assay: pull-down
T4 sequence (looked up) 1: T1 sequence (P28495 1-268)
T4 sequence (looked up) 2: T1 sequence (P13517 1-287) with D64A

[6] = molecular target: T5, His-Cap1/2^D88A (S. cerevisiae, UniProt P28495 1-268; P13517 1-287, D88A); assay: pull-down
T5 sequence (looked up) 1: T1 sequence (P28495 1-268)
T5 sequence (looked up) 2: T1 sequence (P13517 1-287) with D88A

[7] = system: rabbit skeletal muscle actin; assay: Pyrene actin polymerization assay, substance alone; type: biochemical; settings: in words, capping protein 100 nM, 1 µM actin, 20% pyrene-labeled
Procedure, shortened: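 Rabbit skeletal muscle G-actin in G-buffer (pH 8, 0.2 mM ATP) was spun at 100,000 × g for 30 min at 4°C. It was Mg-exchanged (10 mM EGTA, 1 mM MgCl2) for 10 min at room temperature. Polymerization was started with 50 mM KCl, 2 mM MgCl2, 1 mM ATP and 1 mM EGTA (final). Pyrene fluorescence was read over time at ex 365/em 406 nm. Relative rate came from three independent assays, mean ± SEM.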

Row | Molecule | effect on the capping function of CP [1] | binding result [3] | binding result [4] | binding result [5] | binding result [6] | further results
1 | KTGPLGGTRRGRGPRGRKLPSKVASVEKIEEDDNTNKIEIFNNWNVSS [Aim21^CPI] | partially inhibited the capping function of CP | – | – | – | – | –
2 | GST-Inp51: GST fused to Inp51 fragment (874–900) (SIAGPTHSPTPIPEPKRGRKLPPPSSD; also: GST fusion, end not given here) | – | – | – | – | – | interaction with His-Cap1/2 in GST pulldown [2]: failed to pull down
3 | SNPDLPNKSNLKFNKPKGPLRKRRT [Twf1^CPI] | had no effect | – | – | – | – | –
4 | KETKPLVHPNKNRTRGPRRKLPTRV [Bsp1^CPI] | partially inhibited the capping function of CP | – | – | – | – | –
5 | B1 | – | binds | binds | binds | binds | –
6 | B2 | – | binds | binds | binds | binds | –
7 | B3 | – | binds | binds | binds | binds | –
8 | B4 | – | – | – | – | – | ability to cap actin filaments ([7]; listed as CP^1*): no ability to cap actin filaments; ability to cap actin filaments ([7]; listed as CP^2*): equivalent capping ability to CP
